Rows were chosen to be rich in hits. Some 3.5% of all compounds tested hit in one or more screens of this group.
MrgX1 allo act: allosterically activates human MrgX1 receptor signaling; MrgX1-HEK293, Fluo-4 calcium flux, FDSS; stronger effect = higher value; B-score at 10 µM; 0.63% of 310,000 active;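 active = plate-corrected calcium response at least 3 library SD above typical, normal starting fluorescence, not activating the receptor alone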;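 note: compound read alongside a low EC10 to EC30 dose of BAM8-22 agonist; peak minus trough fluorescence over baseline measured at the second addition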
Target sequence (Q96LB2 whole entry, looked up): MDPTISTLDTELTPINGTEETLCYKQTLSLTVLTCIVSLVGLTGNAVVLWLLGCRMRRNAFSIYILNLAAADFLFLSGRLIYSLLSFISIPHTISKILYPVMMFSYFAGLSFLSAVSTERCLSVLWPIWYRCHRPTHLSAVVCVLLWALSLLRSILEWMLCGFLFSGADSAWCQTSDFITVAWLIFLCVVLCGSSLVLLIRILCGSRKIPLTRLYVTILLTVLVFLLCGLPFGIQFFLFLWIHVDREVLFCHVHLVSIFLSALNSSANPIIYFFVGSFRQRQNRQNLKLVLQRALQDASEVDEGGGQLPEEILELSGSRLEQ
RGS4 pot: potentiators or activators of RGS4; HEK293 M3R/inducible RGS4, carbachol calcium flux Fluo4; stronger effect = lower value; B-score at 10 µM; 0.92% of 310,000 active;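 active = B-score of the integrated calcium signal more than 4 SD below the library mean, with starting fluorescence not abnormally high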;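 note: negative B-score means reduced calcium response which marks RGS4 activation or potentiation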
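Assay system: Inducible-RGS4 HEK293 cells carrying M3 receptor | Schedule: Compound preincubation 20 min at room temperature before agonist | Signal: Kinetic calcium fluorescence imaging with Fluo4-AM dye, 2 µM | Read-out basis: B score from integrated fluorescence ratio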
RGS4 inh: inhibitors of human RGS4; P49798; HEK293 M3R/RGS4 inducible, Fluo-4 calcium flux; stronger effect = higher value; triggered by carbachol at its EC20; B-score at 10 µM; 0.45% of 310,000 active;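 active = B-score, a plate-corrected calcium signal, over three deviations above library mean, with baseline fluorescence within five deviations of library mean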;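 note: RGS4 expression induced by doxycycline in cells with stable M3 receptor; B-score is computed from the integrated fluorescence ratio over baseline after carbachol; higher B-score means a larger calcium signal and so more RGS4 inhibition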
Target sequence (P49798 whole entry, looked up): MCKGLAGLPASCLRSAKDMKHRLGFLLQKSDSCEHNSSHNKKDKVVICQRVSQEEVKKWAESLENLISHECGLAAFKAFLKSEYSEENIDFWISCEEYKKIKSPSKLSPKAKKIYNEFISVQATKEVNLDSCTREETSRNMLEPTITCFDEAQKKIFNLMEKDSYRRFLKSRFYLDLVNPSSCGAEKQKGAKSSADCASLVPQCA
MrgX1 antag: human MrgX1 receptor antagonism, primary screen; B-score at 10 µM; MRGX1-HEK293 calcium flux, Fluo-4, BAM8-22 antagonism; stronger effect = lower value; Q96LB2; 1.3% of 310,000 active; AID 588676;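 active = calcium-response B-score plate-corrected more than 3 library SD below zero, starting fluorescence within 5 deviations, no agonist response on first addition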;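 note: peak minus trough fluorescence over baseline after final BAM8-22 challenge near maximal dose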
MrgX1 agonist: activates human MrgX1 receptor signaling | MrgX1-HEK293 cells, Fluo-4 calcium fluorescence, agonist mode; stronger effect = higher value | B-score at 10 µM | 0.44% of 310,000 active | AID 588627;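 active = calcium response B-score plate-corrected fluorescence ratio at least 3 library SD, with starting fluorescence B-score inside 5 SD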
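System: HEK293 cells stably expressing human MrgX1 receptor; Dosing: test compound in the initial addition of three; Schedule: overnight plating, then 30 min 37 °C plus 30 min room-temperature dye loading; Detection: kinetic calcium dye fluorescence, Fluo-4 NW; Controls: per-plate positive and negative controls for Z′ factor.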
MrgX1 ant reconf: human MrgX1 receptor antagonism, re-confirmation screen. shares compounds with MrgX1 antag. AID 602420. 19% of 2,300 active. MrgX1-HEK293, BAM8-22 calcium flux, Fluo-4; stronger effect = lower value. remaining BAM8-22 calcium response % of control (stronger effect = lower value), % at 10 µM;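 active = remaining agonist calcium response no higher than 100% minus 3 SD of agonist-only control wells, with starting fluorescence near control levels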;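 note: agonist BAM8-22 given at a near maximal EC90 to ECmax level; peak minus minimum fluorescence divided by baseline after agonist addition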
HEK293 Ca flux: MrgX1 antagonist counter-screen hit in parental HEK293 cells. shares compounds with MrgX1 antag. Fluo-4 calcium fluorescence, FDSS. fluorescence ratio F(max-min)/F0 at 10 µM. 2% of 4,000 active. AID 624111;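 active = duplicate-averaged calcium fluorescence ratio at least three times the standard deviation of buffer wells, a nonspecific response in parental cells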
HEK293 Ca counter: MrgX1 allosteric activator counter-screen hit in parental HEK293 cells. shares compounds with MrgX1 antag. parental HEK293 calcium flux, Fluo-4 fluorescence ratio; stronger effect = higher value. fluorescence ratio F(max-min)/F0 at 10 µM. 0.4% of 4,000 active. AID 624114;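 active = calcium fluorescence ratio, averaged over duplicates, at least 3 SD of the buffer-well ratio, meaning a nonspecific response in receptor-free cells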;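 note: untransfected parental HEK293 lacking MrgX1 used as counterscreen for MrgX1 allosteric activators; fluorescence change taken during the second addition on a kinetic imager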
HEK293 Ca cntr2: MrgX1 activator counter-screen hit in parental HEK293 cells; fluorescence ratio F(max-min)/F0 at 10 µM; shares compounds with MrgX1 antag; 8.7% of 4,000 active; Fluo-4 calcium fluorescence (FDSS); stronger effect = higher value;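 active = calcium fluorescence ratio at least three times the spread of buffer wells, meaning a non-specific response in parental cells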
* = called active by the depositor.

What do the screens show for `CCCSc1nnc(NC(=O)Nc2ccc(F)cc2)s1`?
MrgX1 allo act: inactive; RGS4 pot: inactive; RGS4 inh: inactive; MrgX1 antag: -5.6*; MrgX1 agonist: inactive; MrgX1 ant reconf: 71%*; HEK293 Ca flux: inactive; HEK293 Ca counter: inactive; HEK293 Ca cntr2: inactive

How did Cc1onc(-c2c(Cl)cccc2Cl)c1C(=O)N1C=CC(C(F)(F)F)=NCC1 do in these assays?
MrgX1 allo act: inactive; RGS4 pot: inactive; RGS4 inh: inactive; MrgX1 antag: -9.2*; MrgX1 agonist: inactive; MrgX1 ant reconf: inactive; HEK293 Ca flux: inactive; HEK293 Ca counter: inactive; HEK293 Ca cntr2: inactive

How did CCC(C(=O)Nc1c2c(nn1C(C)(C)C)CS(=O)(=O)C2)c1ccccc1 (stereo not drawn) do in these assays?
MrgX1 allo act: inactive; RGS4 pot: inactive; RGS4 inh: inactive; MrgX1 antag: -8.1*; MrgX1 agonist: inactive; MrgX1 ant reconf: inactive; HEK293 Ca flux: inactive; HEK293 Ca counter: inactive; HEK293 Ca cntr2: inactive

How did Cc1cc(=O)oc2c(C(=O)/C=C/c3ccccc3)c(O)ccc12 do in these assays?
MrgX1 allo act: inactive; RGS4 pot: inactive; RGS4 inh: inactive; MrgX1 antag: inactive; MrgX1 agonist: inactive

What do the screens show for `O=C(CS(=O)(=O)c1c[nH]c2ccccc12)NC1CCCCC1`?
MrgX1 allo act: inactive; RGS4 pot: inactive; RGS4 inh: inactive; MrgX1 antag: -10*; MrgX1 agonist: inactive; MrgX1 ant reconf: inactive; HEK293 Ca flux: inactive; HEK293 Ca counter: inactive; HEK293 Ca cntr2: inactive

How did COc1ccc(-c2csc(NC(=O)c3ccccc3NS(=O)(=O)c3ccc(C)cc3)n2)cc1 do in these assays?
MrgX1 allo act: inactive; RGS4 pot: inactive; RGS4 inh: inactive; MrgX1 antag: -9*; MrgX1 agonist: inactive; MrgX1 ant reconf: 61%*; HEK293 Ca flux: inactive; HEK293 Ca counter: inactive; HEK293 Ca cntr2: inactive

How did COc1ccc(-c2nnc(N(C)C(=O)c3ccco3)s2)cc1OC do in these assays?
MrgX1 allo act: inactive; RGS4 pot: inactive; RGS4 inh: inactive; MrgX1 antag: -7.5*; MrgX1 agonist: inactive; MrgX1 ant reconf: inactive; HEK293 Ca flux: inactive; HEK293 Ca counter: inactive; HEK293 Ca cntr2: inactive

Results for COc1cc(S(=O)(=O)N2CCOCC2)ccc1NC(=O)CN1c2cccc3cccc(c23)S1(=O)=O ?
MrgX1 allo act: inactive; RGS4 pot: inactive; RGS4 inh: inactive; MrgX1 antag: -8.4*; MrgX1 agonist: inactive; MrgX1 ant reconf: inactive; HEK293 Ca flux: inactive; HEK293 Ca counter: inactive; HEK293 Ca cntr2: inactive

Results for O=C(NCCc1cn2ccsc2n1)c1cccs1 ?
MrgX1 allo act: inactive; RGS4 pot: inactive; RGS4 inh: inactive; MrgX1 antag: -6.3*; MrgX1 agonist: inactive; MrgX1 ant reconf: inactive; HEK293 Ca flux: inactive; HEK293 Ca counter: inactive; HEK293 Ca cntr2: inactive

What do the screens show for `COc1cccc(C2=Nn3c(nnc3-c3ccccc3O)SC2)c1`?
MrgX1 allo act: inactive; RGS4 pot: inactive; RGS4 inh: inactive; MrgX1 antag: inactive; MrgX1 agonist: inactive

Results for CCOC(=O)c1cnc2ccccc2c1Nc1ccc2c(c1)OCCO2 ?
MrgX1 allo act: inactive; RGS4 pot: inactive; RGS4 inh: inactive; MrgX1 antag: -5.5*; MrgX1 agonist: inactive; MrgX1 ant reconf: inactive; HEK293 Ca flux: inactive; HEK293 Ca counter: inactive; HEK293 Ca cntr2: inactive

Results for CC1(C)CC(=O)C2=C(C1)OC1=C(C2)C(=O)CC(C)(C)C1 ?
MrgX1 allo act: inactive; RGS4 pot: inactive; RGS4 inh: inactive; MrgX1 antag: inactive; MrgX1 agonist: inactive
